No end group written: not given here.
Assays:
[1] = target: T1, alpha 5 beta 1 integrin (Homo sapiens, UniProt P05556+P08648); type: binding; details: unrelated cyclic control peptide
[2] = target: alpha 5 beta 1 integrin (UniProt G3HZ55+P08648); experiment: Cell attachment assay: B2/a27 cells on fibronectin; type: cell-based, human
[3] = target: T1, alpha 5 beta 1 integrin; type: binding; details: control peptide; not shown
[4] = target: T1, alpha 5 beta 1 integrin; type: binding
[5] = target: alpha IIb beta 3 integrin (Homo sapiens, UniProt P05106+P08514); experiment: Binding to wells coated with alpha IIb beta 3 integrin
[6] = target: alpha v beta 3 integrin (Homo sapiens, UniProt P05106+P06756); type: binding
Summary of the method: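 Human placental αvβ3 (octyl glucoside extract with 1 mM MnCl2 and 1 mM CaCl2) coated in microtiter wells. Phage incubated 1 h at room temperature, then washed five times. Bound phage infected K91kan bacteria for 10 min at 37°C, then grown in Terrific broth with tetracycline and kanamycin (30 min at 37°C, then overnight at room temperature with shaking). Bacterial growth read as A600.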

T1 sequence (P08648 42-894 limits assumed): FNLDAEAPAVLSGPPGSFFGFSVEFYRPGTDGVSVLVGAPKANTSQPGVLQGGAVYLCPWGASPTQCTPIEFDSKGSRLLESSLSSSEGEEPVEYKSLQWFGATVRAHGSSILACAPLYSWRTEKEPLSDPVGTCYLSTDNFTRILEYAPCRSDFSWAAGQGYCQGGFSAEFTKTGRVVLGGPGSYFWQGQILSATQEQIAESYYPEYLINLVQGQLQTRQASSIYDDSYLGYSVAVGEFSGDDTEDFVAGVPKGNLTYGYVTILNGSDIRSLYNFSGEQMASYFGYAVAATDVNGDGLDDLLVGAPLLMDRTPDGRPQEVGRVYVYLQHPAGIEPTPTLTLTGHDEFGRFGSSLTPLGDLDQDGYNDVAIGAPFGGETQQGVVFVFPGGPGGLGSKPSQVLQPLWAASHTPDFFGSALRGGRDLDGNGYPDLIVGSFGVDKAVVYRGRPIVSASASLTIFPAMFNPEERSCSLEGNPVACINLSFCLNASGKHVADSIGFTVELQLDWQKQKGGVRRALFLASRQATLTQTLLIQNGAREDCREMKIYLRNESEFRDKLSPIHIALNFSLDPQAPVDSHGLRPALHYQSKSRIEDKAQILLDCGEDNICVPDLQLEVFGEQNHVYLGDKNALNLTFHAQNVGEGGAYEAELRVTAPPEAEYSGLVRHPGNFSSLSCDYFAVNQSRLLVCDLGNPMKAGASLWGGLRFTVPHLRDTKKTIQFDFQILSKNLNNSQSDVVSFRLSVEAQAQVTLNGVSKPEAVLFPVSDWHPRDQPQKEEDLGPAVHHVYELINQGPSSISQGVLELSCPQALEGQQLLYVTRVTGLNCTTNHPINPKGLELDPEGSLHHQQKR
T1 sequence (P08648 895-1049 limits assumed): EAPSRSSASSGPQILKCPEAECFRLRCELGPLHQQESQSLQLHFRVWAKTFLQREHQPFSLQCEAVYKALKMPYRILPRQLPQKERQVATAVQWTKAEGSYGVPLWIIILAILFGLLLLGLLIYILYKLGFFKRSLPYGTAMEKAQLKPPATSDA
T1 sequence (P05556 21-798): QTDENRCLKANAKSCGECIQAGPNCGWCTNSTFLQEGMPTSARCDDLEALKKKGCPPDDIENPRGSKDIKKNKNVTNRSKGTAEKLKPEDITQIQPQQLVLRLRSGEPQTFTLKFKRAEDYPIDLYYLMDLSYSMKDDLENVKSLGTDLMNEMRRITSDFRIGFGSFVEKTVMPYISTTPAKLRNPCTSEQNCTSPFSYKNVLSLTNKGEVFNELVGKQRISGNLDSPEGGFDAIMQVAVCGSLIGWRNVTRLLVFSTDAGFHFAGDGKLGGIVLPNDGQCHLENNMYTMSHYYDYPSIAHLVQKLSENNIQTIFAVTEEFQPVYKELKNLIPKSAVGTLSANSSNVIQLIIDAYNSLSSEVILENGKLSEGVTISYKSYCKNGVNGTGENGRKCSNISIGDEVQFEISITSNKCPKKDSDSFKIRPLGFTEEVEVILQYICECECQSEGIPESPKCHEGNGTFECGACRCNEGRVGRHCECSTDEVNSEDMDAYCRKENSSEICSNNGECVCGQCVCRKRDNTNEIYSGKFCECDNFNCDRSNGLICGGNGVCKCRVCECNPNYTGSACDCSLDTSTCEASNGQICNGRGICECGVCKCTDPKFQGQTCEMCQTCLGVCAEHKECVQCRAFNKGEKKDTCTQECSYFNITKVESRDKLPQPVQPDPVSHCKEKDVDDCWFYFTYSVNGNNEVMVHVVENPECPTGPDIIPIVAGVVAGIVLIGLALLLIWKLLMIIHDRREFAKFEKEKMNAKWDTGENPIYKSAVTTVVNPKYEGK
Sequence of alpha 5 beta 1 integrin (UniProt G3HZ55+P08648) (P08648 42-894 limits assumed): as the sequence (P08648 42-894 limits assumed) above
Sequence of alpha 5 beta 1 integrin (UniProt G3HZ55+P08648) (P08648 895-1049 limits assumed): as the sequence (P08648 895-1049 limits assumed) above
Sequence of alpha 5 beta 1 integrin (UniProt G3HZ55+P08648) (G3HZ55 21-798): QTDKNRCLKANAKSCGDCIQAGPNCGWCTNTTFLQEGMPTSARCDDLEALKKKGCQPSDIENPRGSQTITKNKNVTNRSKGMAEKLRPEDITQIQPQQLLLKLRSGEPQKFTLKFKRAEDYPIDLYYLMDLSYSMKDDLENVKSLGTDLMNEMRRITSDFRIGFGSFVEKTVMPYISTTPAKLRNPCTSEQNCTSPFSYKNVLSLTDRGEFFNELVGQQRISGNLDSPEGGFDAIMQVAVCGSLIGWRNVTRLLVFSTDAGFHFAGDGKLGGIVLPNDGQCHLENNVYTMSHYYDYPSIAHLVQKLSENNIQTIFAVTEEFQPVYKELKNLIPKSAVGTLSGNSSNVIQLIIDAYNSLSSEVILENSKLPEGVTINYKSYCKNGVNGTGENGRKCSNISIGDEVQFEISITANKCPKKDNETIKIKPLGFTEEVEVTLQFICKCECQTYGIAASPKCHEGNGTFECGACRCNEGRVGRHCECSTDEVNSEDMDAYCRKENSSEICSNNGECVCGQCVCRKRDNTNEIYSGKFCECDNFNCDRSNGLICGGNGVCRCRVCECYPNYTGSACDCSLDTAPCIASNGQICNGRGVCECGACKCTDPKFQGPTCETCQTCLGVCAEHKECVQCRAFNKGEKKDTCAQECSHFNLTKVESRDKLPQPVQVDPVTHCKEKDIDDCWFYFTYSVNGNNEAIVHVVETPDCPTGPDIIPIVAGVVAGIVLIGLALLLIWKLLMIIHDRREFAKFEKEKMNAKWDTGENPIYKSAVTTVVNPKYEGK
Sequence of alpha IIb beta 3 integrin (P08514 32-887 limits assumed): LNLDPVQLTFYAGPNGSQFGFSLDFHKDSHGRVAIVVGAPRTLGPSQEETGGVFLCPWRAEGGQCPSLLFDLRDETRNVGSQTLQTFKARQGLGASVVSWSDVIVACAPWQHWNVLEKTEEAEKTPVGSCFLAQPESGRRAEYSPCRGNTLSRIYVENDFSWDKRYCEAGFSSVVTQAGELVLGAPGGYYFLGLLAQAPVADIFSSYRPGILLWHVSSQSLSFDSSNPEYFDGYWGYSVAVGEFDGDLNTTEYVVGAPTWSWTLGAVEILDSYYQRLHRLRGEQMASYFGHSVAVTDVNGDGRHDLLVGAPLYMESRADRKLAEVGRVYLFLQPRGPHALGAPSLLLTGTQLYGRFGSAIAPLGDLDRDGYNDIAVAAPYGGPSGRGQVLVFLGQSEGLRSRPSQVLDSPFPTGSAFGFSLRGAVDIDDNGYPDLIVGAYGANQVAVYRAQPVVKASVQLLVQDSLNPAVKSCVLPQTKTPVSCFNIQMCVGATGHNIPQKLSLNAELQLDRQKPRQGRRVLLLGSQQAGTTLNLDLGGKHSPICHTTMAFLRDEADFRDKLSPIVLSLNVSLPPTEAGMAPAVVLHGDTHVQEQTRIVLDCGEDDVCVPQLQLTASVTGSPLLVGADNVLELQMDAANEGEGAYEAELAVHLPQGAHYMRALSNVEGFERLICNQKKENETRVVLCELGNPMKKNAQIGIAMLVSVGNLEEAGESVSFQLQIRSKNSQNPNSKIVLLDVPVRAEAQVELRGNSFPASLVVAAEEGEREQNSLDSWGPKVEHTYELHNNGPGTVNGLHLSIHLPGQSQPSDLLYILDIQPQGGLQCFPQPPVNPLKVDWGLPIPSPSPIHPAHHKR
Sequence of alpha IIb beta 3 integrin (P05106 27-788): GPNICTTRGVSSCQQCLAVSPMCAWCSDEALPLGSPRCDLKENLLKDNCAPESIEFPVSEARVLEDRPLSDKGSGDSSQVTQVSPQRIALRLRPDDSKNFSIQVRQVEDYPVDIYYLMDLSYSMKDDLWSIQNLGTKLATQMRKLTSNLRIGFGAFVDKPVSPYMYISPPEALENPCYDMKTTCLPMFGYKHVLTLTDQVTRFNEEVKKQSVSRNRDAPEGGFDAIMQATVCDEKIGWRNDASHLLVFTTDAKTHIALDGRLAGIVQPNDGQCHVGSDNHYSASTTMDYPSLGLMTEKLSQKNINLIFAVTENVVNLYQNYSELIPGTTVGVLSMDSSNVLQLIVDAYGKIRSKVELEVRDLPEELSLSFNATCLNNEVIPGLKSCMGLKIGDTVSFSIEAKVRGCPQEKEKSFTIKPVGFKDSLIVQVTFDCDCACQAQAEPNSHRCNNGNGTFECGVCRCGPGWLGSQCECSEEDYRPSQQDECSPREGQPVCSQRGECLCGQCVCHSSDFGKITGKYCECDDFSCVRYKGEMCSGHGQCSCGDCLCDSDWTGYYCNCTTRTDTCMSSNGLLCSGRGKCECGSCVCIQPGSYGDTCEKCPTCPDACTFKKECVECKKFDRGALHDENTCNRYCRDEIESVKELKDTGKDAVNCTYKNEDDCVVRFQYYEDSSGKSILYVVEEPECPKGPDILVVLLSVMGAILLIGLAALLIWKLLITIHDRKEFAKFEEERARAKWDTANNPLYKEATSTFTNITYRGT

Substance	Binding of phage clone to microtiter wells coated with alpha 5 beta 1 [4]	other results
GA*CSPYFLRLC*GA (disulfide)		Effect on binding of 125I-labeled fibronectin to alpha 5 beta 1 [1]: no significant effect
GACRRETAWACGA [GACRRETAWACGA not cyclized]		Activity of peptide not cyclized by oxidation ([2]; relative to cyclic *CRRETAWAC*): reduced activity
GRGESP [reference compound]		Effect on alpha 5 beta 1-mediated cell attachment to fibronectin ([2]; control peptide): no effect; Effect on binding of RRETAWA-containing phage to alpha 5 beta 1 [3]: no effect
RGAPRAW (disulfide (positions not given here))	bound weakly	
RRETAWA (disulfide (positions not given here)) [RRETAWA-phage]	avidly	Binding to the alpha IIb beta 3 integrin [5]: did not bind; Binding of phage clone to microtiter wells coated with alpha v beta 3 [6]: only weakly
STSDVGG (disulfide (positions not given here))	significantly over the background	
TLVPSRS (disulfide (positions not given here))	significantly over the background	
VFSIAHE (disulfide (positions not given here))	significantly over the background	
VRLNSLA (disulfide)	significantly over the background	

Reference: publication PMC2119941 (The Journal of Cell Biology, 1994)
